Measured values: paper PMC6980747 (Cell chemical biology, 2019)

Experiments:
[1] = system: pPRAS40, pGSK3β, pS6 in T47D cells; test: Immunoblot of downstream AKT signaling in T47D cells; format: cell-based; conditions: 24 hours
[2] = system: ZR-75-1 cells; test: Growth rate inhibition; format: cell-based; conditions: ZR-75-1, 72-hour treatment
[3] = system: pPRAS40 in T47D and MDA-MB-468 cells; test: Time course and washout immunoblots of pPRAS40; format: cell-based; conditions: for pPRAS40 levels over time: 250 nM, T47D and MDA-MB-468, continuous treatment; for pPRAS40 levels after washout: 12 hours treatment with 250 nM, then washout
[4] = biological target: PKG1 (Homo sapiens, UniProt Q13976); test: Z'-LYTE kinase assay, PKG1; format: biochemical
[5] = system: AKT1, AKT2, AKT3 in MDA-MB-468 cells; test: Immunoblot of AKT isoform degradation in MDA-MB-468 cells; format: cell-based
[6] = biological target: RET (V804M) (Homo sapiens, UniProt P07949, V804M); test: LanthaScreen assay, RET; format: biochemical
[7] = system: MOLT4 cells proteome; test: TMT quantitative mass spectrometry proteomics in MOLT4 cells; format: cell-based, human; conditions: MOLT4, 250 nM, 4 hours, vs DMSO
[8] = system: MDA-MB-468 and HCC1937 cells; test: Growth rate inhibition; format: cell-based; conditions: MDA-MB-468 and HCC1937, 72-hour treatment
[9] = system: AKT isoforms in T47D cells; test: Immunoblot of AKT degradation in T47D cells; format: cell-based; conditions: 24-hour treatment, 250 nM
[10] = biological target: AKT2 (Homo sapiens, UniProt P31751); test: Z'-LYTE FRET-based kinase inhibition assay, AKT2; format: biochemical
[11] = biological target: T1, S6K1 (Homo sapiens, UniProt P23443); test: Immunoblot of S6K1 degradation; format: cell-based
[12] = system: AKT in T47D and MDA-MB-468 cells; test: Time course and washout immunoblots of AKT levels; format: cell-based
[13] = biological target: AKT3 (Homo sapiens, UniProt Q9Y243); test: Z'-LYTE FRET-based kinase inhibition assay, AKT3; format: biochemical
[14] = system: Ikaros (IKZF1) and Aiolos (IKZF3); test: Immunoblot of Ikaros and Aiolos degradation; format: cell-based; conditions: 24 hours of drug treatment
Summary of the method: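 Cells were seeded at 250,000/mL (T47D at 200,000/mL) in RPMI or DMEM with 10% serum, left overnight, then given test compound. They were lysed 15 min in RIPA (pH 7.5) with 0.1% SDS, phosphatase and protease inhibitors, cleared at 14,000 rpm for 10 min at 4°C, and protein-normalized. Lysates went through SDS-PAGE and nitrocellulose transfer, milk block, primary antibodies at 4°C overnight, and fluorescent secondaries 1 h RT. Imaging was on a LI-COR Odyssey.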

[15] = biological target: AKT1 (Homo sapiens, UniProt P31749); test: Z'-LYTE FRET-based kinase inhibition assay, AKT1; format: biochemical
[16] = biological target: T1, S6K1; test: Z'-LYTE kinase assay, S6K1; format: biochemical
[17] = system: ZR-75-1, T47D, LNCaP, and MCF-7 cells; test: Growth rate inhibition; format: cell-based; conditions: 72-hour treatment, Figures 3A-D

T1 sequence (P23443 whole entry): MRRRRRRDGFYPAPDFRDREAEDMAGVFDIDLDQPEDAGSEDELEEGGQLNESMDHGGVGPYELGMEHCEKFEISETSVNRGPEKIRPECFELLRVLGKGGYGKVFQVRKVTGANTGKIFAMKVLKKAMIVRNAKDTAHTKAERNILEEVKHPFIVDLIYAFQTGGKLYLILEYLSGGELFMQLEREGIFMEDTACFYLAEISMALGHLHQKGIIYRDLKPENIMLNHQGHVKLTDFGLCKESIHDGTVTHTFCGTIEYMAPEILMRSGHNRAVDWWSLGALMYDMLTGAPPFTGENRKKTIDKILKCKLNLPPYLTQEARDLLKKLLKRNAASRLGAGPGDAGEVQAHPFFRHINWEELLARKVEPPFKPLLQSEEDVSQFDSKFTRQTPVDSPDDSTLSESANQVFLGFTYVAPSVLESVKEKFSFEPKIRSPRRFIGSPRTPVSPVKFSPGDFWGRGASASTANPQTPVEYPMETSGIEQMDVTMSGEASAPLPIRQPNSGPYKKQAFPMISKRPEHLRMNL
Chain of PKG1 (Q13976 whole entry, canonical isoform): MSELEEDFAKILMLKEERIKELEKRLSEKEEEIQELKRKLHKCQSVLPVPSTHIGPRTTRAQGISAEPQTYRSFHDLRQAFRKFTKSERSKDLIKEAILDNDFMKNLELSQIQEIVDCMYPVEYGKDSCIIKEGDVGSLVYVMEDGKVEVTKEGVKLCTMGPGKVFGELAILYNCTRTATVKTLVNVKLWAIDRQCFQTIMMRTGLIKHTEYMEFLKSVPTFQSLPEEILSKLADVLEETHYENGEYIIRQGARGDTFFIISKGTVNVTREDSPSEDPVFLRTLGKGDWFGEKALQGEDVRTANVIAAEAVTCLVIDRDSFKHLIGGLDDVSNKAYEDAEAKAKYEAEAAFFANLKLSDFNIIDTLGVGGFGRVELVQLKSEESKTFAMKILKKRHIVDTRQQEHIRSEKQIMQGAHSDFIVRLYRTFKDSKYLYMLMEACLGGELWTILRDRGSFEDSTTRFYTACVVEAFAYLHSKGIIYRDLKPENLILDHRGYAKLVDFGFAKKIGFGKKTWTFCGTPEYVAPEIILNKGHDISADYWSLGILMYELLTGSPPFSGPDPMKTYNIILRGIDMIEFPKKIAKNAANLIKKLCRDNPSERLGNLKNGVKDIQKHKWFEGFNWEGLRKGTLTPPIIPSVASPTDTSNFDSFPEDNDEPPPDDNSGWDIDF
Chain of AKT3 (Q9Y243 whole entry): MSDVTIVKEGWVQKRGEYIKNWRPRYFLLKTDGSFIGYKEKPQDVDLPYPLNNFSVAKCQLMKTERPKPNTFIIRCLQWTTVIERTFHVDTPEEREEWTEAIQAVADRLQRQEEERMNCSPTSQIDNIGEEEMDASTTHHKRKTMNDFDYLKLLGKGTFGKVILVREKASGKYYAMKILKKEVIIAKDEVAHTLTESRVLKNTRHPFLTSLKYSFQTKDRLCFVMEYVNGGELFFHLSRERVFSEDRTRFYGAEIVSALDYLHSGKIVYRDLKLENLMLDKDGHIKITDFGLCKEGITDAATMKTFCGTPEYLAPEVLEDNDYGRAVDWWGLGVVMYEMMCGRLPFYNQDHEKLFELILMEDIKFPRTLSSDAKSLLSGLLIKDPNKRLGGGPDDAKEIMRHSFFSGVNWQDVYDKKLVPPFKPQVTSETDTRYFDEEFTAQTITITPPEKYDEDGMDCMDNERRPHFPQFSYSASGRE
Chain of AKT2 (P31751 whole entry): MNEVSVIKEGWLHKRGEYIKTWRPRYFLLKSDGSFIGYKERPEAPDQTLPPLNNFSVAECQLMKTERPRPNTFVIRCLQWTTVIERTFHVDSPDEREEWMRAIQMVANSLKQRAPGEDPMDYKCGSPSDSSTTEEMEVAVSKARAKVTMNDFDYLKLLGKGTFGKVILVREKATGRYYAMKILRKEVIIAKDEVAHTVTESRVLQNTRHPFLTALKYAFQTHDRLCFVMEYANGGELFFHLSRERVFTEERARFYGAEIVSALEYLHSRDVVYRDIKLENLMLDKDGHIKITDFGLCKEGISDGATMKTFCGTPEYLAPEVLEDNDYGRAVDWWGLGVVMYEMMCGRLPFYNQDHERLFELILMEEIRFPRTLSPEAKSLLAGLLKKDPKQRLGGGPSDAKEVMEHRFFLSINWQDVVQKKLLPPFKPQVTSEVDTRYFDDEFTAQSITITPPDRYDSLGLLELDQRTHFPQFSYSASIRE
Chain of AKT1 (P31749 whole entry): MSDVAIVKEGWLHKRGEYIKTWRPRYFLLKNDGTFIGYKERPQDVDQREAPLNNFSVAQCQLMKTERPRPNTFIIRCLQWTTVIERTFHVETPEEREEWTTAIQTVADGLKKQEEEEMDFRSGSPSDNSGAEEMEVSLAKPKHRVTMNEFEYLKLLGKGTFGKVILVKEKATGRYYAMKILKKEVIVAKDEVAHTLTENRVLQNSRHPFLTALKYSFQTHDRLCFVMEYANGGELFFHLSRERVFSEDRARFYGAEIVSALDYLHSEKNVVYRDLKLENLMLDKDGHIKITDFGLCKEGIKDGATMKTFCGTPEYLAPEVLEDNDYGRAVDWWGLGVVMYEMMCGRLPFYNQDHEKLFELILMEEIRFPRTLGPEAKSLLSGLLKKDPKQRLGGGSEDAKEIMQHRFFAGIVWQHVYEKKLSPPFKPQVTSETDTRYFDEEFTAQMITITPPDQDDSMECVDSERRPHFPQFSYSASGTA
Chain of RET (V804M) (P07949 29-1114 V804M): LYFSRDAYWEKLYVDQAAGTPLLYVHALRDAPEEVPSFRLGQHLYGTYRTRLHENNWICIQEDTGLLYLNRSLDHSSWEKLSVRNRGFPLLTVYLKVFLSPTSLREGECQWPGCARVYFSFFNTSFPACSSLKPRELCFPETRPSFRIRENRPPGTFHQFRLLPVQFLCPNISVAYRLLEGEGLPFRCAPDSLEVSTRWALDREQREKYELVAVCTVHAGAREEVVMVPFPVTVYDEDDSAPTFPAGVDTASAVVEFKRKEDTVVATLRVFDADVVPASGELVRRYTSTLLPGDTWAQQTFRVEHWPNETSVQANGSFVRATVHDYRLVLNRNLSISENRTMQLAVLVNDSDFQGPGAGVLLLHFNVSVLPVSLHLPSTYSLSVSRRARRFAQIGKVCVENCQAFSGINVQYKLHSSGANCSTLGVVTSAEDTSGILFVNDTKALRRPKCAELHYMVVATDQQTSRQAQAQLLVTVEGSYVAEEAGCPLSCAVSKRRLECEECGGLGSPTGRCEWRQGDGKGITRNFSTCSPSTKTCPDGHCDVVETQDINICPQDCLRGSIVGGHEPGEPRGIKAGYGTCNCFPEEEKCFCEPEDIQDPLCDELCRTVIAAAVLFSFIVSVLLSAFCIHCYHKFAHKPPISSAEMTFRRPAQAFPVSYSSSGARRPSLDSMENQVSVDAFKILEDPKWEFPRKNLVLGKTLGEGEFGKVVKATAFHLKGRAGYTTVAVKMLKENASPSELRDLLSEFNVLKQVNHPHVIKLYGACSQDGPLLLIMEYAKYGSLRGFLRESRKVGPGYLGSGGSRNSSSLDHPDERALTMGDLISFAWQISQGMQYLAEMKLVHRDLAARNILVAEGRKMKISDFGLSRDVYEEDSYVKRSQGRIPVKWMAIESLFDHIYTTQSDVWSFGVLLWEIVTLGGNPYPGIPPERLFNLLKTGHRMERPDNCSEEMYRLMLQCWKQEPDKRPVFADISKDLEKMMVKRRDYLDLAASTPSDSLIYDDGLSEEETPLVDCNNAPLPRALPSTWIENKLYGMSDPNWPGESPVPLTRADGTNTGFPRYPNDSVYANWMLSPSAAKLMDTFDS

Compound: CC(C)NC[C@@H](C(=O)N1CCN(c2ncnc3c2[C@H](C)C[C@H]3O)CC1)c1ccc(Cl)cc1 [GDC-0068, ipatasertib, reference compound]
- dose required to observe comparable effects on pPRAS40, pGSK3β, and pS6 ([1]; comparable to 250 nM INY-03-041): up to 1 μM
- GR50 [2]: 229 nM
- pPRAS40 levels over time [3]: less pronounced inhibition of pPRAS40
- pPRAS40 levels after washout [3]: rebound of pPRAS40

Compound: C[C@@H]1C[C@@H](O)c2ncnc(N3CCN(C(=O)[C@H](CNCCCCCCCCCCc4cccc5c4CN(C4CCC(=O)NC4=O)C5=O)c4ccc(Cl)cc4)CC3)c21 (stereo partly drawn) [INY-03-041, 3-(4-(10-(((S)-2-(4-chlorophenyl)-3-(4-((5R,7R)-7-hydroxy-5-methyl-6,7-dihydro-5H-cyclopenta[d]pyrimidin-4-yl)piperazin-1-yl)-3-oxopropyl)amino)decyl)-1-oxoisoindolin-2-yl)piperidine-2,6-dione]
- IC50 [4]: 33.2 nM
- concentration that significantly reduced pPRAS40, pGSK3β, and pS6 levels [1]: 250 nM
- time to partial degradation of all AKT isoforms ([5]; MDA-MB-468, 250 nM): ≤ 4 h
- concentration at which diminished AKT degradation (hook effect) was observed ([5]; MDA-MB-468, 12-hour treatment): ≥ 500 nM
- IC50 [6]: > 10000 nM
- S6K1 and PKG1 abundance (proteomics) [7]: no downregulation of either kinases was observed
- change in protein abundance (proteomics) [7]: significant downregulation of all three AKT isoforms, as well as RNF166
- GR50 [2]: 16 nM
- fold increased potency compared to GDC-0068 (GR50) [2]: 14 fold
- GR50 comparison [8]: no apparent differences in GR50 values between INY-03-041 and INY-03-112
- AKT isoform levels after treatment [9]: no detectable levels of all three AKT isoforms
- IC50 [10]: 6.8 nM
- S6K1 degradation (immunoblot) [11]: did not induce S6K1 degradation
- duration of sustained destabilization of all three AKT isoforms ([12]; 250 nM, T47D and MDA-MB-468): at least 96 hours
- AKT levels after compound washout ([12]; 12 hours treatment with 250 nM, then washout): no detectable rebound of AKT levels for up to 96 hours
- IC50 [13]: 3.5 nM
- pPRAS40 levels over time [3]: significantly reduced for up to 96 hours
- pPRAS40 levels after washout [3]: potently suppressed levels of pPRAS40 for up to 96 hours after washout
- IKZF1 and IKZF3 degradation (immunoblot) [14]: weak IKZF1 and IKZF3 degradation
- concentration at which IKZF1 and IKZF3 degradation was seen [14]: ≥ 500 nM
- IC50 [15]: 2 nM
- IC50 [16]: 37.3 nM

Compound: C[C@@H]1C[C@@H](O)c2ncnc(N3CCN(C(=O)[C@H](CNCCCCCCCCCCc4cccc5c4CN(C4CCC(=O)N(C)C4=O)C5=O)c4ccc(Cl)cc4)CC3)c21 (stereo partly drawn) [INY-03-112, 3-(4-(10-(((S)-2-(4-chlorophenyl)-3-(4-((5R,7R)-7-hydroxy-5-methyl-6,7-dihydro-5H-cyclopenta[d]pyrimidin-4-yl)piperazin-1-yl)-3-oxopropyl)amino)decyl)-1-oxoisoindolin-2-yl)-1-methylpiperidine-2,6-dione]
- AKT isoform degradation ([5]; MDA-MB-468, immunoblot): did not induce potent degradation of any AKT isoform
- GR50 [2]: 413 nM

Compound: Nc1cccc2c1CN(C1CCC(=O)NC1=O)C2=O (centres unmarked) [lenalidomide]
- anti-proliferative effects [17]: did not have strong anti-proliferative effects
